Columns and labels:
Vaccinia virus [1] = assay: Minimum inhibitory concentration against vaccinia virus in primary rabbit kidney cell cultures of experiment 1; assay type: functional; conditions: Orthopoxvirus vaccinia
[2] = Inhibition of Moloney Murine Leukemia Associated Reverse Transcriptase; assay type: functional, Mus musculus
P388 [3] = assay: Concentration which leads to inhibitory effect on the proliferation of murine leukemia (P388) cells; assay type: functional; conditions: Mus musculus, read-out: ID50 (the source's name)
Summary of the method: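 Murine P388 leukaemia cells grown in Fischer's medium with 10% fetal calf serum. Compounds dissolved in water, or sonicated and given as a suspension if poorly soluble. Cells seeded at 1 × 10^5 per well and grown 72 h at 37 °C in humidified 5% CO2 with drug. Viability read by MTT formazan optical density at 570 nm (reference 630 nm).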

Vaccinia virus [4] = assay: Minimum inhibitory concentration against vaccinia virus embryonic skin muscle cell cultures; assay type: functional; conditions: Orthopoxvirus vaccinia
Vaccinia virus [5] = assay: Minimum cytotoxic concentration against embryonic skin muscle cell cultures; assay type: functional; conditions: Orthopoxvirus vaccinia
Summary of the method: (§1)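 Host cell cultures (primary rabbit kidney, HeLa, Vero, or E6SM embryonic skin-muscle cells, as named) exposed to compound. Minimum cytotoxic concentration taken as the concentration required to cause a microscopically detectable alteration of normal cell morphology.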

Raji [6] = assay: Inhibitory effect on the proliferation of human B lymphoblast (Raji ) cells; assay type: functional; conditions: read-out: ID50 (the source's name)
[7] = Inhibitory effect on the proliferation of human T-lymphoblast (Molt/4F ) cells; assay type: functional; conditions: read-out: ID50 (the source's name)
Vaccinia virus [8] = assay: (§2) Minimum inhibitory concentration against vaccinia virus in primary rabbit kidney cell cultures of experiment 2; assay type: functional, Orthopoxvirus vaccinia
Human alphaherpesvirus 2 = assay: Minimum inhibitory concentration against Herpes simplex virus 2(G); assay type: functional
[9] = tested on: Vesicular stomatitis virus; assay: Minimum inhibitory concentration against Vesicular stomatitis virus; assay type: functional
Vaccinia virus [10] = assay: Minimum inhibitory concentration against Vaccinia virus; assay type: functional; conditions: Orthopoxvirus vaccinia
Vaccinia virus [11] = assay: Minimum cytotoxic concentration against HeLa cell cultures; assay type: functional; conditions: Orthopoxvirus vaccinia; summary of the method: as §1
Vaccinia virus [12] = assay: Minimum inhibitory concentration against vaccinia virus in Vero cell cultures of experiment 2; assay type: functional; conditions: Orthopoxvirus vaccinia
Human alphaherpesvirus 1 = assay: Minimum inhibitory concentration against Herpes simplex virus 1(KOS); assay type: functional
PRK = assay: Compound was evaluated for the minimum cytotoxic concentration in primary rabbit kidney (PRK) cell cultures; assay type: functional; conditions: Oryctolagus cuniculus; summary of the method: as §1
Vaccinia virus [13] = assay: Minimum cytotoxic concentration against primary rabbit kidney cell cultures; assay type: functional; conditions: Orthopoxvirus vaccinia; summary of the method: as §1
Vaccinia virus [14] = assay: Minimum cytotoxic concentration against Vero cell cultures; assay type: functional; conditions: Orthopoxvirus vaccinia; summary of the method: as §1
Vaccinia virus [15] = assay: Minimum inhibitory concentration against vaccinia virus in Vero cell cultures of experiment 1; assay type: functional; conditions: Orthopoxvirus vaccinia
L1210 [16] = assay: Inhibitory effect on the proliferation of murine leukemia (L1210 ) cells; assay type: functional; conditions: Mus musculus, read-out: ID50 (the source's name)
FM3A [17] = assay: Inhibitory effect on the proliferation of murine mammary carcinoma (FM3A ) cells; assay type: functional; conditions: Mus musculus, read-out: ID50 (the source's name)
Calf thymus DNA = assay: Relative binding constant to calf thymus DNA; assay type: nucleic-acid assay; conditions: Bos taurus
Summary of the method: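 Ethidium displacement: Tris-EDTA buffer pH 8 with 1.3 μM ethidium bromide and calf thymus DNA (1.35 μM final); drug aliquots added, fluorescence read after a few minutes' equilibration (excitation 525 nm, emission 600 nm). Drug level giving 50% fluorescence decrease converted to relative binding constant taking ethidium binding constant as 10^7 M-1.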

[18] = Minimum cytotoxic concentration in primary rabbit kidney (PRK) cell cultures; assay type: functional, Oryctolagus cuniculus
Vaccinia virus [19] = assay: Minimum cytotoxic concentration against vaccinia virus in primary rabbit kidney cell cultures; assay type: functional; conditions: Orthopoxvirus vaccinia
Vaccinia virus [20] = assay: Minimum cytotoxic concentration against vaccinia virus embryonic skin muscle cell cultures; assay type: functional; conditions: Orthopoxvirus vaccinia
Vaccinia virus [21] = assay: Minimum cytotoxic concentration against vaccinia virus in HeLa cell cultures; assay type: functional; conditions: Orthopoxvirus vaccinia
Vaccinia virus [22] = assay: as §2; assay type: functional; conditions: Orthopoxvirus vaccinia
FM3A [23] = assay: Inhibitory effect on the proliferation of murine mammary carcinoma (FM3A) cells; assay type: functional; conditions: Mus musculus, read-out: ID50 (the source's name)
Raji [24] = assay: Inhibitory effect on the proliferation of human B lymphoblast (Raji) cells; assay type: functional; conditions: read-out: ID50 (the source's name)
[25] = Inhibitory effect on the proliferation of human T-lymphoblast (Molt/4F) cells; assay type: functional; conditions: read-out: ID50 (the source's name)
Vaccinia virus [26] = assay: Minimum cytotoxic concentration against vaccinia virus in Vero cell cultures; assay type: functional; conditions: Orthopoxvirus vaccinia
L1210 [27] = assay: Inhibitory effect on the proliferation of murine leukemia (L1210) cells; assay type: functional; conditions: Mus musculus, read-out: ID50 (the source's name)
P388 [28] = assay: Inhibitory effect on the proliferation of murine leukemia (P388) cells; assay type: functional; conditions: Mus musculus, read-out: ID50 (the source's name)
Vaccinia virus [29] = assay: Minimum inhibitory concentration against vaccinia virus in HeLa cell cultures; assay type: functional; conditions: Orthopoxvirus vaccinia
Vaccinia virus [30] = assay: Minimum cytotoxic concentration against vaccinia virus against embryonic skin muscle cell cultures; assay type: functional; conditions: Orthopoxvirus vaccinia
[31] = Orthopoxvirus vaccinia, read-out: MIC

SMILES	MIC (Vaccinia virus [1])	ID50 [2]	MIC (Vaccinia virus [4])	MIC (Vaccinia virus [8]; [31])	MIC (Human alphaherpesvirus 2)	MIC [9]	MIC (Vaccinia virus [10])	MIC (Vaccinia virus [12])	MIC (Human alphaherpesvirus 1)	MIC (Vaccinia virus [15])	Binding constant (Calf thymus DNA)	MCC [18]	MCC (Vaccinia virus [19])	MCC (Vaccinia virus [21])	MCC (Vaccinia virus [26])	IC50 (P388 [28])	also measured
Cl.Cl.Cn1cc(NC(=O)CCC(=O)Nc2cc(C(=O)NCCC(=N)N)n(C)c2)cc1C(=O)NCCC(=N)N	300 µg/mL	>400 µg/mL	70 µg/mL	400 µg/mL	> 40 µg/mL	> 100 µg/mL	20 µg/mL	> 400 µg/mL	> 100 µg/mL	> 400 µg/mL	–	–	–	–	–	–	IC50 (P388 [3]): > 20 µg/mL; MCC (Vaccinia virus [5]): > 400 µg/mL; IC50 (Raji [6]): > 100 µg/mL; IC50 [7]: > 100 µg/mL; MIC (Vaccinia virus [8]): >400 µg/mL; MCC (Vaccinia virus [11]): > 400 µg/mL; MCC (PRK): > 100 µg/mL; MCC (Vaccinia virus [13]): > 400 µg/mL; MCC (Vaccinia virus [14]): > 400 µg/mL; IC50 (L1210 [16]): > 100 µg/mL; IC50 (FM3A [17]): > 100 µg/mL
Cl.Cl.Cn1cc(NC(=O)c2cc(NC(=O)Nc3cc(C(=O)Nc4cc(C(=O)NCCC(=N)N)n(C)c4)n(C)c3)cn2C)cc1C(=O)NCCC(=N)N	7 µg/mL	–	2 µg/mL	20 µg/mL	20 µg/mL	> 40 µg/mL	7 µg/mL	20 µg/mL	> 10 µg/mL	20 µg/mL	5.6e+07 M⁻¹	>40 µg/mL	40 µg/mL	> 40 µg/mL	> 40 µg/mL	8 µg/mL	MCC (Vaccinia virus [20]): 100 µg/mL; MIC (Vaccinia virus [22]): 7 µg/mL; IC50 (FM3A [23]): > 100 µg/mL; IC50 (Raji [24]): > 100 µg/mL; IC50 [25]: > 100 µg/mL; IC50 (L1210 [27]): > 100 µg/mL
Cl.Cl.Cn1cc(NC(=O)c2cc(NC(=O)CCCCCCCCCC(=O)Nc3cc(C(=O)Nc4cc(C(=O)NCCC(=N)N)n(C)c4)n(C)c3)cn2C)cc1C(=O)NCCC(=N)N	2 µg/mL	10.3 µg/mL	0.2 µg/mL	–	20 µg/mL	> 40 µg/mL	2 µg/mL	–	> 10 µg/mL	> 40 µg/mL	1.9e+07 M⁻¹	>40 µg/mL	> 40 µg/mL	100 µg/mL	100 µg/mL	18 µg/mL	MIC (Vaccinia virus [29]): 20 µg/mL; MCC (Vaccinia virus [30]): > 40 µg/mL
